Data on 18 compounds can be found in ChEMBL document CHEMBL1123650, “In vivo characterization of hydroxamic acid inhibitors of 5-lipoxygenase” (J Med Chem, 1987).

Molecules are shown by their SMILES. Calls of active or inactive are those of the source. The rule behind the calls is not given here.

The test system of test [1] is Rattus norvegicus. Kind of test: Inhibition of leukotriene biosynthesis was determined in vivo with the rat peritoneal anaphylaxis model administered perorally at 100 mg/kg. Format: functional. As to conditions: route oral. An outline of the steps: (§1)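 Fasted male Sprague-Dawley rats sensitized ip with rabbit anti-BSA in PBS pH 7.1, then challenged ip 3 h later with BSA (4 mg) in PBS containing 30 mM L-cysteine. Compound in 0.2% methylcellulose given by gavage 1 h before challenge; 6–8 rats per group. Peritoneal fluid collected 15 min after challenge, LTC4 measured by RIA. % inhibition vs control mean, ± SEM; significance at […].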

The test system of test [2] is Rattus norvegicus. Kind of test: Plasma concentration was evaluated for corresponding hydroxamic acid metabolite at 100 mg/kg dose peroral administration in rats after 20 min. Format: functional, organism-based. Set-up: dose 100 mg/kg. An outline of the steps:
(§2)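 Rats dosed by oral gavage, 100 mg/kg suspended in 0.2% methylcellulose (4 mL/kg). Blood taken from lateral tail vein, plasma separated. Proteins precipitated with 2 volumes methanol before reversed-phase HPLC, or plasma acidified and ether-extracted for normal-phase HPLC. Parent hydroxamate and carboxylic acid metabolite measured. Average of four determinations with range.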

In test [3] the test system is Rattus norvegicus. Kind of test: Plasma concentration was evaluated for corresponding carboxylic acid metabolite at 100 mg/kg dose peroral administration in rats after 20 min. Format: functional, organism-based. Further details: dose 100 mg/kg. An outline of the steps: as §2
Test [4] deals with Rattus norvegicus. Kind of test: Plasma concentration was evaluated for corresponding carboxylic acid metabolite at 100 mg/kg dose peroral administration in rats after 60 min. Format: functional, organism-based. Further details: dose 100 mg/kg. A digest of the protocol:
as §2

Test [5] concerns Rattus norvegicus. Kind of test: Plasma concentration was evaluated for corresponding hydroxamic acid metabolite at 100 mg/kg dose peroral administration in rats after 60 min. Format: functional, organism-based. Further details: dose 100 mg/kg. An outline of the steps: as §2
The target in test [6] is T1, Polyunsaturated fatty acid 5-lipoxygenase (Rattus norvegicus, UniProt P12527).
T1 sequence (P12527 whole entry): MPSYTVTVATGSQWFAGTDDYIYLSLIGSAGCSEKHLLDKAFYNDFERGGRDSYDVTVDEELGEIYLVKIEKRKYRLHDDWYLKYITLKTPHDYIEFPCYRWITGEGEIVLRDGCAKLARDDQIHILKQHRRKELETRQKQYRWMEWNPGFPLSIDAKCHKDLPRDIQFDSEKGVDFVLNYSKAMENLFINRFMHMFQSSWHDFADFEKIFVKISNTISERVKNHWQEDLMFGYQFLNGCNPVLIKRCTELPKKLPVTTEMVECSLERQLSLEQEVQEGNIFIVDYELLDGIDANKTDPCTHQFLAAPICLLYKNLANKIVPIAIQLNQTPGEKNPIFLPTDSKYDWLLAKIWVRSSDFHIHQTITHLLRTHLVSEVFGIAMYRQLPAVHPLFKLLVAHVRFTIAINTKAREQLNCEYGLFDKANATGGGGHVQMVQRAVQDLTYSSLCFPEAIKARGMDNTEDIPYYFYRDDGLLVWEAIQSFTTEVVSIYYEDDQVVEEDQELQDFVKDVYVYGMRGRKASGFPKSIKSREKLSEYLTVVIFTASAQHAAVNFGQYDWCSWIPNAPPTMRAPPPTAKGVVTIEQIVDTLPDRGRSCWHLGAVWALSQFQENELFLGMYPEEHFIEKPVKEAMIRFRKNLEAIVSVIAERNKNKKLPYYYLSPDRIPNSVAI
Kind of test: In vitro inhibitory activity against 5-lipoxygenase in rat RBL-1 cells. Format: cell-based. A digest of the protocol: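 RBL-1 cell homogenate, 20000g supernatant (from 6 × 10^4 cells) in 200-μL incubations with 2% DMSO vehicle and varied inhibitor concentrations. Reaction started with radiolabeled arachidonic acid, stopped by acidification and ether extraction. Products separated from substrate by TLC and counted by scintillation. Triplicate incubations, compared against mean of vehicle controls (n = 8). IC50 with 95% confidence limits from linear regression of % inhibition vs log concentration.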

For test [7], the system named is Rattus norvegicus. Kind of test: Inhibition of leukotriene biosynthesis was determined in vivo with the rat peritoneal anaphylaxis model administered perorally at 100 mg/kg; not significant. Format: functional, organism-based. Set-up: dose 100 mg/kg. A digest of the protocol: as §1
Test [8] concerns Rattus norvegicus. Kind of test: Inhibition of leukotriene biosynthesis was determined in vivo with the rat peritoneal anaphylaxis model administered perorally at 100 mg/kg *p > 0.05. Format: functional. Particulars: route oral. A digest of the protocol: as §1

With `CC(C)Cc1ccc(C(C)C(=O)N(C)O)cc1` (stereo not drawn), the inhibition in vivo – broadly, the relative decrease from the control value, in per cent – at 100 mg/kg in the test with Rattus norvegicus [1] stood at 65%. Further, the Concentration came out at 32 µM in the test with Rattus norvegicus [2], 41 µM in the test on Rattus norvegicus [3], 36 µM in the test on Rattus norvegicus [4] and 14 µM with Rattus norvegicus [5]. In addition, the IC50 (commonly the concentration that inhibits the measured activity by half) in test [6] worked out at 980 nM.

Turning to `CCCCOc1ccc(C(C)C(=O)N(C)O)cc1` (stereo not drawn), in the test on Rattus norvegicus [1], testing at 100 mg/kg gave an inhibition in vivo of 62%. The Concentration in the test on Rattus norvegicus [2] was determined as 38 µM; with Rattus norvegicus [3] it was 40 µM; in the test with Rattus norvegicus [4], 50 µM; in the test with Rattus norvegicus [5], 13 µM. The compound further displayed an IC50 in test [6] of 730 nM.

With `CC(C)Cc1ccc(C(C(=O)N(C)O)C(C)C)cc1` (stereo not drawn), the Concentration in the test with Rattus norvegicus [2] was 5 µM; in the test on Rattus norvegicus [3], 3.7 µM; in the test on Rattus norvegicus [4] it was 7.5 µM; in the test with Rattus norvegicus [5] it was 7.9 µM.

On to `CC(C)Cc1ccc(C(C)C(=O)NO)cc1` (stereo not drawn) [IBUPROXAM], for which the inhibition entry in the test on Rattus norvegicus [7] was “inactive”. In addition, the Concentration was found to be 49 µM with Rattus norvegicus [2], 114 µM in the test with Rattus norvegicus [3], 146 µM in the test with Rattus norvegicus [4] and 27 µM with Rattus norvegicus [5]. The compound also gave an IC50 in test [6] of 4840 nM.

On to `Cc1cc(C)c(-c2ccc(/C=C/C(=O)N(C)O)cc2)c(C)c1`, for which the inhibition result in the test with Rattus norvegicus [7] was “inactive”. Besides, the midpoint of inhibition in test [6], the IC50, lay at 22 nM.

On to `CC(C)Cc1ccc(CC(=O)N(C)O)cc1`, for which the Concentration in the test on Rattus norvegicus [2] stood at 46 µM; in the test on Rattus norvegicus [3], 162 µM; in the test on Rattus norvegicus [4], 138 µM; with Rattus norvegicus [5], 12 µM.

On to `COc1ccc2cc(C(C)C(=O)N(C)O)ccc2c1` (stereo not drawn), for which the inhibition in vivo at 100 mg/kg with Rattus norvegicus [1] came out at 52%. Moreover, the Concentration came to 1.7 µM in the test on Rattus norvegicus [2], 3 µM in the test on Rattus norvegicus [3], 4 µM in the test with Rattus norvegicus [4] and 1.3 µM with Rattus norvegicus [5]. Besides, in test [6], the IC50 was 410 nM.

`CC(C(=O)N(C)O)c1ccc(OCc2ccccc2)cc1` (stereo not drawn): at 100 mg/kg the inhibition in vivo in the test on Rattus norvegicus [1] was 62%. Further, the Concentration worked out at 8.4 µM in the test with Rattus norvegicus [2], 16 µM in the test on Rattus norvegicus [3], 51 µM in the test with Rattus norvegicus [4] and 7.9 µM in the test on Rattus norvegicus [5]. Besides, the half-maximal inhibitory concentration (IC50) in test [6] stood at 280 nM.

On to `CN(O)C(=O)c1ccc2ccccc2c1`, for which the inhibition result in the test with Rattus norvegicus [7] was “inactive”.

Regarding `CC(C)Cc1ccc(C(=O)N(C)O)cc1`, the Concentration in the test on Rattus norvegicus [2] is less than 5 µM; in the test on Rattus norvegicus [3], 432 µM; in the test with Rattus norvegicus [4], 404 µM; with Rattus norvegicus [5] it was less than 5 µM.

Consider `CC(C)Cc1ccc(/C=C/C(=O)N(C)O)cc1`, for which the Concentration with Rattus norvegicus [2] is less than 4 µM; in the test on Rattus norvegicus [3], 1.9 µM; in the test with Rattus norvegicus [4], 4.5 µM; with Rattus norvegicus [5] it was less than 4 µM.

As to `CC(C)Oc1ccc(C(C)C(=O)N(C)O)cc1` (stereo not drawn), the inhibition in vivo at 100 mg/kg in the test with Rattus norvegicus [1] amounted to 67%. In the test with Rattus norvegicus [5], the Concentration turned out to be 38 µM. The same compound had an IC50 in test [6] of 3700 nM.

In the test with Rattus norvegicus [8], `CN(O)C(=O)/C=C/c1ccc2ccccc2c1` came in with an inhibition in vivo at 100 mg/kg of 66%.

`Cc1cc(C)c(-c2ccc(C(=O)N(C)O)cc2)c(C)c1` returned an inhibition in vivo at 100 mg/kg with Rattus norvegicus [1] of 41%. Besides, half-maximal inhibition in test [6] (IC50) required 60 nM.

As for `CC(C)Cc1ccc(CCC(=O)N(C)O)cc1`, the Concentration was less than 10 µM in the test on Rattus norvegicus [2], 349 µM in the test with Rattus norvegicus [3], 80 µM in the test with Rattus norvegicus [4] and less than 10 µM in the test with Rattus norvegicus [5].

Consider `Cc1cc(C)c(-c2ccc(C(=O)NO)cc2)c(C)c1`, for which the inhibition entry in the test on Rattus norvegicus [7] was “inactive”.

Regarding `CC(C)Cc1ccc(C(C)C(=O)N(O)C(C)C)cc1` (stereo not drawn), the Concentration with Rattus norvegicus [2], in the test on Rattus norvegicus [3], in the test on Rattus norvegicus [4] and in the test on Rattus norvegicus [5] was less than 4 µM throughout.

For `CC(C)Cc1ccc(C(C)(C)C(=O)N(C)O)cc1`, the Concentration was 5.8 µM in the test with Rattus norvegicus [2], 9.3 µM with Rattus norvegicus [3], less than 1 µM in the test on Rattus norvegicus [4] and less than 1 µM in the test with Rattus norvegicus [5].
